Measured values as given in ChEMBL document CHEMBL4118033, “Total Synthesis, Configuration Assignment, and Cytotoxic Activity Evaluation of Protulactone A” (J Nat Prod, 2017).
Activity calls are given as the source filed them. The rule behind the calls is not given here.

Columns and labels:
Assay type in all cases: functional, cell-based
MOLT-4 = assay: Antiproliferative activity against human MOLT4 cells at 10 uM incubated for 48 hrs by sulforhodamine B assay
Summary of the method: (§1)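 Run by the NCI Developmental Therapeutics Program (Division of Cancer Treatment and Diagnosis) as part of the NCI60 human tumour cell line panel screen. Each compound was tested at a single dose of 10 μM. Results are reported as one-dose mean graphs.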

EKVX = assay: Antiproliferative activity against human EKVX cells at 10 uM incubated for 48 hrs by sulforhodamine B assay; summary of the method: as §1
UACC-62 = assay: Antiproliferative activity against human UACC62 cells at 10 uM incubated for 48 hrs by sulforhodamine B assay
Summary of the method: (§2)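 Run by the NCI Developmental Therapeutics Program (Division of Cancer Treatment and Diagnosis) as part of the NCI60 human tumour cell line panel. Each compound was tested in vitro at a single dose of 10 μM, and the data are reported as one-dose mean graphs across the panel.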

RPMI-8226 = assay: Antiproliferative activity against human RPMI8226 cells at 10 uM incubated for 48 hrs by sulforhodamine B assay; summary of the method: as §1
HOP-92 = assay: Antiproliferative activity against human HOP92 cells at 10 uM incubated for 48 hrs by sulforhodamine B assay; summary of the method: as §1
LOX IMVI = assay: Antiproliferative activity against human LOXIMVI cells at 10 uM incubated for 48 hrs by sulforhodamine B assay; summary of the method: as §1
NCI-H460 = assay: Antiproliferative activity against human NCI-H460 cells at 10 uM incubated for 48 hrs by sulforhodamine B assay; summary of the method: as §1
SNB-75 = assay: Antiproliferative activity against human SNB75 cells at 10 uM incubated for 48 hrs by sulforhodamine B assay; summary of the method: as §2
HCC 2998 = assay: Antiproliferative activity against human HCC2998 cells at 10 uM incubated for 48 hrs by sulforhodamine B assay; summary of the method: as §1
KM12 = assay: Antiproliferative activity against human KM12 cells at 10 uM incubated for 48 hrs by sulforhodamine B assay; summary of the method: as §1
SF-268 = assay: Antiproliferative activity against human SF268 cells at 10 uM incubated for 48 hrs by sulforhodamine B assay; summary of the method: as §1
OVCAR-5 = assay: Antiproliferative activity against human OVCAR5 cells at 10 uM incubated for 48 hrs by sulforhodamine B assay; summary of the method: as §1
IGROV-1 = assay: Antiproliferative activity against human IGROV1 cells at 10 uM incubated for 48 hrs by sulforhodamine B assay; summary of the method: as §1
NCI-H322M = assay: Antiproliferative activity against human NCI-H322M cells at 10 uM incubated for 48 hrs by sulforhodamine B assay; summary of the method: as §1
CAKI-1 = assay: Antiproliferative activity against human Caki1 cells at 10 uM incubated for 48 hrs by sulforhodamine B assay; summary of the method: as §1
SK-MEL-5 = assay: Antiproliferative activity against human SK-MEL-5 cells at 10 uM incubated for 48 hrs by sulforhodamine B assay; summary of the method: as §1
786-0 = assay: Antiproliferative activity against human 786-0 cells at 10 uM incubated for 48 hrs by sulforhodamine B assay; summary of the method: as §1
NCI-H23 = assay: Antiproliferative activity against human NCI-H23 cells at 10 uM incubated for 48 hrs by sulforhodamine B assay; summary of the method: as §1
SN12C = assay: Antiproliferative activity against human SN12C cells at 10 uM incubated for 48 hrs by sulforhodamine B assay; summary of the method: as §1
CCRF-CEM = assay: Antiproliferative activity against human CCRF-CEM cells at 10 uM incubated for 48 hrs by sulforhodamine B assay; summary of the method: as §1
A498 = assay: Antiproliferative activity against human A498 cells at 10 uM incubated for 48 hrs by sulforhodamine B assay; summary of the method: as §1
SK-OV-3 = assay: Antiproliferative activity against human SKOV3 cells at 10 uM incubated for 48 hrs by sulforhodamine B assay; summary of the method: as §1
BT-549 = assay: Antiproliferative activity against human BT549 cells at 10 uM incubated for 48 hrs by sulforhodamine B assay; summary of the method: as §1
NCI-H522 = assay: Antiproliferative activity against human NCI-H522 cells at 10 uM incubated for 48 hrs by sulforhodamine B assay; summary of the method: as §1
PC-3 = assay: Antiproliferative activity against human PC3 cells at 10 uM incubated for 48 hrs by sulforhodamine B assay; summary of the method: as §1
MDA-MB-231 = assay: Antiproliferative activity against human MDA-MB-231 cells at 10 uM incubated for 48 hrs by sulforhodamine B assay; summary of the method: as §1
A549 = assay: Antiproliferative activity against human A549/ATCC cells at 10 uM incubated for 48 hrs by sulforhodamine B assay; summary of the method: as §1
HOP-62 = assay: Antiproliferative activity against human HOP62 cells at 10 uM incubated for 48 hrs by sulforhodamine B assay; summary of the method: as §1
Hs-578T = assay: Antiproliferative activity against human Hs 578T cells at 10 uM incubated for 48 hrs by sulforhodamine B assay; summary of the method: as §1
NCI/ADR-RES = assay: Antiproliferative activity against human NCI/ADR-RES cells at 10 uM incubated for 48 hrs by sulforhodamine B assay; summary of the method: as §1
COLO 205 = assay: Antiproliferative activity against human COLO205 cells at 10 uM incubated for 48 hrs by sulforhodamine B assay; summary of the method: as §1
SK-MEL-2 = assay: Antiproliferative activity against human SK-MEL-2 cells at 10 uM incubated for 48 hrs by sulforhodamine B assay; summary of the method: as §1
SNB-19 = assay: Antiproliferative activity against human SNB19 cells at 10 uM incubated for 48 hrs by sulforhodamine B assay; summary of the method: as §1
NCI-H226 = assay: Antiproliferative activity against human NCI-H226 cells at 10 uM incubated for 48 hrs by sulforhodamine B assay; summary of the method: as §1
SR = assay: Antiproliferative activity against human SR cells at 10 uM incubated for 48 hrs by sulforhodamine B assay; summary of the method: as §2
OVCAR-4 = assay: Antiproliferative activity against human OVCAR4 cells at 10 uM incubated for 48 hrs by sulforhodamine B assay; summary of the method: as §1
Malme-3M = assay: Antiproliferative activity against human MALME-3M cells at 10 uM incubated for 48 hrs by sulforhodamine B assay; summary of the method: as §1
HCT-15 = assay: Antiproliferative activity against human HCT15 cells at 10 uM incubated for 48 hrs by sulforhodamine B assay; summary of the method: as §1
U-251 = assay: Antiproliferative activity against human U251 cells at 10 uM incubated for 48 hrs by sulforhodamine B assay; summary of the method: as §2
TK-10 = assay: Antiproliferative activity against human TK10 cells at 10 uM incubated for 48 hrs by sulforhodamine B assay; summary of the method: as §2
MDA-MB-468 = assay: Antiproliferative activity against human MDA-MB-468 cells at 10 uM incubated for 48 hrs by sulforhodamine B assay; summary of the method: as §1
SW-620 = assay: Antiproliferative activity against human SW620 cells at 10 uM incubated for 48 hrs by sulforhodamine B assay; summary of the method: as §2
DU-145 = assay: Antiproliferative activity against human DU145 cells at 10 uM incubated for 48 hrs by sulforhodamine B assay; summary of the method: as §1
OVCAR-8 = assay: Antiproliferative activity against human OVCAR8 cells at 10 uM incubated for 48 hrs by sulforhodamine B assay; summary of the method: as §1
K562 = assay: Antiproliferative activity against human K562 cells at 10 uM incubated for 48 hrs by sulforhodamine B assay; summary of the method: as §1

CC(=O)O[C@@H](C)[C@H]1O[C@H]2CC(=O)O[C@H]2[C@@H]1O
Activity (MOLT-4): inactive
Activity (EKVX): inactive
Activity (UACC-62): inactive
Activity (RPMI-8226): inactive
Activity (HOP-92): inactive
Activity (LOX IMVI): inactive
Activity (NCI-H460): inactive
Activity (SNB-75): inactive
Activity (HCC 2998): inactive
Activity (KM12): inactive
Activity (SF-268): inactive
Activity (OVCAR-5): inactive
Activity (IGROV-1): inactive
Activity (NCI-H322M): inactive
Activity (CAKI-1): inactive
Activity (SK-MEL-5): inactive
Activity (786-0): inactive
Activity (NCI-H23): inactive
Activity (SN12C): inactive
Activity (CCRF-CEM): inactive
Activity (A498): inactive
Activity (SK-OV-3): inactive
Activity (BT-549): inactive
Activity (NCI-H522): inactive
Activity (PC-3): inactive
Activity (MDA-MB-231): inactive
Activity (A549): inactive
Activity (HOP-62): inactive
Activity (Hs-578T): inactive
Activity (NCI/ADR-RES): inactive
Activity (COLO 205): inactive
Activity (SK-MEL-2): inactive
Activity (SNB-19): inactive
Activity (NCI-H226): inactive
Activity (SR): inactive
Activity (OVCAR-4): inactive
Activity (Malme-3M): inactive
Activity (HCT-15): inactive
Activity (U-251): inactive
Activity (TK-10): inactive
Activity (MDA-MB-468): inactive
Activity (SW-620): inactive
Activity (DU-145): inactive
Activity (OVCAR-8): inactive
Activity (K562): inactive

CC(=O)O[C@@H](C)[C@@H]1O[C@@H]2CC(=O)O[C@@H]2[C@H]1O
Activity (MOLT-4): inactive
Activity (EKVX): inactive
Activity (UACC-62): inactive
Activity (RPMI-8226): inactive
Activity (HOP-92): inactive
Activity (LOX IMVI): inactive
Activity (NCI-H460): inactive
Activity (SNB-75): inactive
Activity (HCC 2998): inactive
Activity (KM12): inactive
Activity (SF-268): inactive
Activity (OVCAR-5): inactive
Activity (IGROV-1): inactive
Activity (NCI-H322M): inactive
Activity (CAKI-1): inactive
Activity (SK-MEL-5): inactive
Activity (786-0): inactive
Activity (NCI-H23): inactive
Activity (SN12C): inactive
Activity (CCRF-CEM): inactive
Activity (A498): inactive
Activity (SK-OV-3): inactive
Activity (BT-549): inactive
Activity (NCI-H522): inactive
Activity (PC-3): inactive
Activity (MDA-MB-231): inactive
Activity (A549): inactive
Activity (HOP-62): inactive
Activity (Hs-578T): inactive
Activity (NCI/ADR-RES): inactive
Activity (COLO 205): inactive
Activity (SK-MEL-2): inactive
Activity (SNB-19): inactive
Activity (NCI-H226): inactive
Activity (SR): inactive
Activity (OVCAR-4): inactive
Activity (Malme-3M): inactive
Activity (HCT-15): inactive
Activity (U-251): inactive
Activity (TK-10): inactive
Activity (MDA-MB-468): inactive
Activity (SW-620): inactive
Activity (DU-145): inactive
Activity (OVCAR-8): inactive
Activity (K562): inactive

O=C1C[C@H]2O[C@H]([C@@H](O)c3ccccc3)[C@H](O)[C@H]2O1
Activity (MOLT-4): Active
Activity (EKVX): Active
Activity (UACC-62): Active
Activity (RPMI-8226): Active
Activity (HOP-92): Active
Activity (LOX IMVI): Active
Activity (NCI-H460): Active
Activity (SNB-75): Active
Activity (HCC 2998): Active
Activity (KM12): Active
Activity (SF-268): Active
Activity (OVCAR-5): Active
Activity (IGROV-1): Active
Activity (NCI-H322M): Active
Activity (CAKI-1): Active
Activity (SK-MEL-5): Active
Activity (786-0): Active
Activity (NCI-H23): Active
Activity (SN12C): Active
Activity (CCRF-CEM): Active
Activity (A498): Active
Activity (SK-OV-3): Active
Activity (BT-549): Active
Activity (NCI-H522): Active
Activity (PC-3): Active
Activity (MDA-MB-231): Active
Activity (A549): Active
Activity (HOP-62): Active
Activity (Hs-578T): Active
Activity (NCI/ADR-RES): Active
Activity (COLO 205): Active
Activity (SK-MEL-2): Active
Activity (SNB-19): Active
Activity (NCI-H226): Active
Activity (SR): Active
Activity (OVCAR-4): Active
Activity (Malme-3M): Active
Activity (HCT-15): Active
Activity (U-251): Active
Activity (TK-10): Active
Activity (MDA-MB-468): Active
Activity (SW-620): Active
Activity (DU-145): Active
Activity (OVCAR-8): Active
Activity (K562): Active
